Laboratory results: ChEMBL document CHEMBL3098006, “Preparation of 8-hydroxyquinoline derivatives as potential antibiotics against Staphylococcus aureus” (Bioorg Med Chem Lett, 2014)
≈ marks a conversion by molar mass, not a printed value.

How the values were obtained:
Staphylococcus aureus [1] = assay: Antibacterial activity against Staphylococcus aureus assessed as growth inhibition after 24 hrs by broth dilution method; assay type: functional
Summary of the method: (§1)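 Serial broth dilution in 96-well microtitre plate, compounds from 50 µg/mL top concentration (stocks 50 mg/mL in DMSO); methicillin positive control for S. aureus (from 50 µg/mL), […]. Incubation 37 °C, 24 h; MIC taken as lowest concentration giving complete growth inhibition.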

Escherichia coli = assay: Antibacterial activity against Escherichia coli assessed as growth inhibition after 24 hrs by broth dilution method; assay type: functional; summary of the method: as §1
HaCaT = assay: Cytotoxicity against human HaCaT cells assessed as cell shrinkage after 24 hrs by SRB assay; assay type: cell-based
Summary of the method: (§2)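 HaCaT keratinocytes and NE3 normal esophageal cells trypsinised, washed, resuspended at about 1×10^5 cells/mL, seeded in 96-well plates 24 h, then exposed 24 h to compounds from 50 µg/mL; doxorubicin 4 µg/mL positive control, 0.1% DMSO vehicle. SRB staining after TCA fixation, absorbance 575 nm; three independent experiments in triplicate, mean ± SD.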

Staphylococcus aureus [2] = assay: Antibacterial activity against Staphylococcus aureus assessed as growth inhibition at 50 ug/mL after 24 hrs; assay type: functional
Summary of the method: (§3)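 Agar well diffusion: S. aureus diluted in broth, plated on nutrient agar, wells punched with sterile pipette and loaded with compound (amount per well as in line) or methicillin positive control. Incubation 37 °C, 24 h; inhibition zone recorded as radius in mm, mean ± SD of three results.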

[3] = Cytotoxicity against human NE3 cells assessed as cell shrinkage after 24 hrs by SRB assay; assay type: cell-based; summary of the method: as §2
Staphylococcus aureus [4] = assay: Antibacterial activity against Staphylococcus aureus assessed as growth inhibition at 15 ug/mL after 24 hrs; assay type: functional; conditions: read-out: IZ; summary of the method: as §3
Staphylococcus aureus [5] = assay: Antibacterial activity against Staphylococcus aureus assessed as growth inhibition at 5 ug/mL after 24 hrs; assay type: functional; conditions: read-out: IZ; summary of the method: as §3

Row | SMILES | MIC (Staphylococcus aureus [1]) | MIC (Escherichia coli) | IC50 (HaCaT) | IC50 [3] | other results
1 | Cc1ccc2cccc(OCc3ccccc3)c2n1 | > 50 µg/mL | > 50 µg/mL |  |  | 
2 | O=Cc1ccc2cccc(O)c2n1 | 50 µg/mL (≈ 289 µM) | > 50 µg/mL | 19.1 µg/mL (≈ 111 µM) | 16.1 µg/mL (≈ 92.7 µM) | inhibition zone (IZ) (Staphylococcus aureus [2]): 7.5 mm
3 | Cc1ccc2cccc(OCCN3CCCCC3)c2n1 | > 50 µg/mL | > 50 µg/mL |  |  | 
4 | CCOc1cccc2ccc(C)nc12 | > 50 µg/mL | > 50 µg/mL |  |  | 
5 | COc1cccc2ccc(C)nc12 | > 50 µg/mL | > 50 µg/mL |  |  | 
6 | CCCCOc1cccc2ccc(C)nc12 | > 50 µg/mL | > 50 µg/mL |  |  | 
7 | Cl.O=Cc1ccc2cccc(O)c2n1 | 50 µg/mL | > 50 µg/mL | 22.5 µg/mL | 18.1 µg/mL | zone of inhibition at 50 µg/mL (Staphylococcus aureus [2]; Staphylococcus aureus, 24 h, read-out: IZ): 4.4 mm
8 | CC1(C)S[C@@H]2[C@H](NC(=O)[C@H](N)c3ccccc3)C(=O)N2[C@H]1C(=O)O [AMPICILLIN] |  | 7.5 µg/mL (≈ 21.5 µM) |  |  | 
9 | Cc1ccc2c(Br)cc(Br)c(O)c2n1 [BROQUINALDOL] | 6.25 µg/mL (≈ 19.7 µM) | > 50 µg/mL | 22.5 µg/mL (≈ 70.9 µM) | 18.6 µg/mL (≈ 58.7 µM) | zone of inhibition at 15 µg/mL (Staphylococcus aureus [4]): 7.43 mm
10 | COc1cccc2c1C(=O)c1c(O)c3c(c(O)c1C2=O)C[C@@](O)(C(=O)CO)C[C@@H]3O[C@H]1C[C@H](N)[C@H](O)[C@H](C)O1 [DOXORUBICIN] |  |  | 3.26 µg/mL (≈ 6 µM) | 1.89 µg/mL (≈ 3.48 µM) | 
11 | COc1cccc(OC)c1C(=O)N[C@@H]1C(=O)N2[C@@H]1SC(C)(C)[C@@H]2C(=O)O [METHICILLIN] | 3.12 µg/mL (≈ 8.21 µM) |  |  |  | zone of inhibition at 5 µg/mL (Staphylococcus aureus [5]): 10.8 mm
